Key:
Type in all cases: functional
[1] = Growth inhibition of human Hs578T cells assessed as cell growth at 10^-4 M after 48 hrs by SRB assay; settings: Hs-578T, read-out: Activity
SK-MEL-5 [2] = assay: Growth inhibition of human SK-MEL-5 cells assessed as cell growth at 10^-4 M after 48 hrs by SRB assay; settings: SK-MEL-5, 48 h, read-out: Activity
MDA-MB-231 [3] = assay: Growth inhibition of human MDA-MB-231 cells assessed as cell growth at 10^-7 M after 48 hrs by SRB assay; settings: MDA-MB-231, 48 h, read-out: Activity
[4] = Growth inhibition of human MOLT4 cells assessed as cell growth at 10^-4 M after 48 hrs by SRB assay; settings: MOLT-4, 48 h, read-out: Activity
[5] = Growth inhibition of human SF539 cells assessed as cell growth at 10^-4 M after 48 hrs by SRB assay; settings: SF-539, 48 h, read-out: Activity
MDA-MB-231 [6] = assay: Growth inhibition of human MDA-MB-231 cells assessed as cell growth at 10^-4 M after 48 hrs by SRB assay; settings: MDA-MB-231, 48 h, read-out: Activity
CAKI-1 = assay: Growth inhibition of human CAKI-1 cells assessed as cell growth at 10^-7 M after 48 hrs by SRB assay; settings: CAKI-1, 48 h, read-out: Activity
How it was run: (§1)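 Five-dose NCI panel protocol. Each dose (10^-4 to 10^-8 M, 10-fold steps) was given as 48 h continuous exposure, and protein was measured by SRB staining. Percentage growth at each level is [(Ti−Tz)/(C−Tz)]×100, where Tz is time-zero absorbance and C is untreated control.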

U-251 [7] = assay: Growth inhibition of human U251 cells assessed as cell growth at 10^-8 M after 48 hrs by SRB assay; settings: U-251, 48 h, read-out: Activity
MDA-MB-468 = assay: Growth inhibition of human MDA-MB-468 cells assessed as cell growth at 10^-5 M after 48 hrs by SRB assay; settings: MDA-MB-468, 48 h, read-out: Activity
[8] = Growth inhibition of human UACC257 cells assessed as cell growth at 10^-5 M after 48 hrs by SRB assay; settings: UACC-257, 48 h, read-out: Activity
SK-MEL-5 [9] = assay: Growth inhibition of human SK-MEL-5 cells assessed as cell growth at 10^-7 M after 48 hrs by SRB assay; settings: SK-MEL-5, 48 h, read-out: Activity
U-251 [10] = assay: Growth inhibition of human U251 cells assessed as cell growth at 10^-7 M after 48 hrs by SRB assay; settings: U-251, 48 h, read-out: Activity
[11] = Cytotoxicity against human HCT15 cells after 48 hrs by SRB assay; settings: HCT-15, 48 h
How it was run: (§2)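 NCI 60-cell-line panel of human tumour lines from nine cancer types. Continuous 48 h exposure at five 10-fold dilutions from 10^-4 to 10^-8 M, with 5-FU as positive control. SRB protein stain read spectrophotometrically at time zero, untreated control and each concentration. GI50, TGI and LC50 were derived from the [(Ti−Tz)/(C−Tz)]×100 growth relations, and out-of-range values are given as > or < the tested limits.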

[12] = Growth inhibition of human UACC257 cells assessed as cell growth at 10^-4 M after 48 hrs by SRB assay; settings: UACC-257, 48 h, read-out: Activity
[13] = Growth inhibition of human RXF393 cells assessed as cell growth at 10^-7 M after 48 hrs by SRB assay; settings: RXF 393, 48 h, read-out: Activity
CCRF-CEM [14] = assay: Growth inhibition of human CCRF-CEM cells assessed as cell growth at 10^-4 M after 48 hrs by SRB assay; settings: read-out: Activity; how it was run: as §1
[15] = Growth inhibition of human OVCAR5 cells assessed as cell growth at 10^-5 M after 48 hrs by SRB assay; settings: OVCAR-5, 48 h, read-out: Activity
SK-MEL-28 = assay: Growth inhibition of human SK-MEL-28 cells assessed as cell growth at 10^-4 M after 48 hrs by SRB assay; settings: SK-MEL-28, 48 h, read-out: Activity
[16] = Growth inhibition of human SF539 cells assessed as cell growth at 10^-6 M after 48 hrs by SRB assay; settings: SF-539, 48 h, read-out: Activity
[17] = Growth inhibition of human EKVX cells assessed as cell growth at 10^-6 M after 48 hrs by SRB assay; settings: read-out: Activity
BT-549 = assay: Cytotoxicity against human BT549 cells after 48 hrs by SRB assay; settings: BT-549, 48 h; how it was run: as §2
MCF7 = assay: Growth inhibition of human MCF7 cells assessed as cell growth at 10^-7 M after 48 hrs by SRB assay; settings: MCF7, 48 h, read-out: Activity
DU-145 [18] = assay: Cytotoxicity against human DU145 cells after 48 hrs by SRB assay; settings: DU-145, 48 h; how it was run: as §2
786-0 = assay: Growth inhibition of human 786-0 cells assessed as cell growth at 10^-6 M after 48 hrs by SRB assay; settings: 786-0, 48 h, read-out: Activity; how it was run: as §1
DU-145 [19] = assay: Growth inhibition of human DU145 cells assessed as cell growth at 10^-5 M after 48 hrs by SRB assay; settings: DU-145, 48 h, read-out: Activity; how it was run: as §1
T47D = assay: Growth inhibition of human T47D cells assessed as cell growth at 10^-5 M after 48 hrs by SRB assay; settings: read-out: Activity
Malme-3M = assay: Growth inhibition of human MALME-3M cells assessed as cell growth at 10^-8 M after 48 hrs by SRB assay; settings: read-out: Activity
SNB-75 = assay: Growth inhibition of human SNB75 cells assessed as cell growth at 10^-7 M after 48 hrs by SRB assay; settings: SNB-75, 48 h, read-out: Activity
HOP-62 = assay: Growth inhibition of human HOP62 cells assessed as cell growth at 10^-4 M after 48 hrs by SRB assay; settings: HOP-62, 48 h, read-out: Activity
SR = assay: Growth inhibition of human SR cells assessed as cell growth at 10^-4 M after 48 hrs by SRB assay; settings: read-out: Activity
CCRF-CEM [20] = assay: Growth inhibition of human CCRF-CEM cells assessed as cell growth at 10^-8 M after 48 hrs by SRB assay; settings: read-out: Activity; how it was run: as §1
MDA-MB-435 = assay: Growth inhibition of human MDA-MB-435 cells assessed as cell growth at 10^-6 M after 48 hrs by SRB assay; settings: MDA-MB-435, 48 h, read-out: Activity
DU-145 [21] = assay: Growth inhibition of human DU145 cells assessed as cell growth at 10^-7 M after 48 hrs by SRB assay; settings: DU-145, 48 h, read-out: Activity
[22] = read-out: LC50 (the source's name)
[23] = read-out: pLC50 (the source's name) (converted)

SMILES: Cc1ccc(-c2nc3ccc(Cl)cc3c(=O)n2/N=C/c2ccccc2)cc1
- growth at 100 µM [1]: -9%
- growth at 100 µM (SK-MEL-5 [2]): 34%
- growth at 0.1 µM (MDA-MB-231 [3]): 99%
- growth at 100 µM [4]: 56%
- growth at 100 µM [5]: 75%
- growth at 100 µM (MDA-MB-231 [6]): 16%
- growth at 0.1 µM (CAKI-1): 76%
- growth at 0.01 µM (U-251 [7]): 99%
- growth at 10 µM (MDA-MB-468): 65%
- growth at 10 µM [8]: 73%
- growth at 0.1 µM (SK-MEL-5 [9]): 92%
- growth at 0.1 µM (U-251 [10]): 99%
- GI50 ([11]; read-out: GI50): > 100 µM
- CC50 [11, 22]: > 100 µM
- TGI ([11]; read-out: TGI): > 100 µM
- GI50 ([11]; read-out: pGI50 (converted)): > 100 µM
- CC50 [11, 23]: > 100 µM
- TGI ([11]; read-out: pTGI): > 100 µM
- growth at 100 µM [12]: 60%
- growth at 0.1 µM [13]: 101%
- growth at 100 µM (CCRF-CEM [14]): 57%
- growth at 10 µM [15]: 74%
- growth at 100 µM (SK-MEL-28): 27%
- growth at 1 µM [16]: 94%
- growth at 1 µM [17]: 76%
- GI50 (BT-549; read-out: GI50): 100 µM
- CC50 (BT-549; [22]): > 100 µM
- TGI (BT-549; read-out: TGI): > 100 µM
- GI50 (BT-549; read-out: pGI50 (converted)): > 100 µM
- CC50 (BT-549; [23]): > 100 µM
- TGI (BT-549; read-out: pTGI): > 100 µM
- growth at 0.1 µM (MCF7): 90%
- GI50 (DU-145 [18]; read-out: GI50): 58.4 µM
- CC50 (DU-145 [18]; [22]): > 100 µM
- TGI (DU-145 [18]; read-out: TGI): > 100 µM
- GI50 (DU-145 [18]; read-out: pGI50 (converted)): 58.9 µM
- CC50 (DU-145 [18]; [23]): > 100 µM
- TGI (DU-145 [18]; read-out: pTGI): > 100 µM
- growth at 1 µM (786-0): 90%
- growth at 10 µM (DU-145 [19]): 55%
- growth at 10 µM (T47D): 14%
- growth at 0.01 µM (Malme-3M): 92%
- growth at 0.1 µM (SNB-75): 81%
- growth at 100 µM (HOP-62): -64%
- growth at 100 µM (SR): 62%
- growth at 0.01 µM (CCRF-CEM [20]): 98%
- growth at 1 µM (MDA-MB-435): 87%
- growth at 0.1 µM (DU-145 [21]): 98%
